Publication PMC11867109 (Chemical Science, 2025)
No end group written: not given here.

Columns and labels:
human red blood cells = experiment: Hemolysis assay; type: cell-based; conditions: hRBC, at 64 μg mL^−1 peptide; mean ± SD
Method in brief: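 Human red blood cells exposed to two-fold serial dilutions of test peptide, with 4096 µg mL⁻¹ as the assay's upper concentration limit. HC10 is interpolated continuously from the dilution series. Values are means of three independent experiments, each with at least two technical duplicates, with standard deviation.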

[1] = Helicity and helical rigidity by circular dichroism; type: physicochemical; conditions: ratio between molar ellipticity in 15% TFE and in 100% TFE

For GLFDIIKKIAESF-NH2 [Aurein 1.2], the hemolysis (human red blood cells) was 37.2 ± 1.8% and the “Helical rigidity % ± SD” value [1] was 102 ± 2%.
